# In the library only some 2% were active in any assay of this set; here they are far more common.
# CaV13 FRET inh = Disruptors of the CACNA1D IQ motif to Ca2+-dependent inactivation inhibitor domain association, primary screening, Förster resonance energy transfer in intact living …. HEK cells, CFP/YFP FRET ICDI-IQ, plate reader, 10 min; percent FRET-ratio fall versus neutral wells. inhibition, % at 12.3 µM. hit rate 0.098% among 340,000;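 active = mean replicate inhibition of at least 30% and at least 1% of replicates passing that level; inconclusive = only one of the two criteria is met; inactive = neither criterion is met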;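 also: 0% = median of the neutral control wells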
# FN deposition inh = inhibitors of fibronectin matrix deposition, primary screen, AH1F cells, Alexa488-fibronectin fluorescence, plate reader. AH1F fibroblasts, overnight. hit rate 0.086% among 350,000. inhibition, % at 12.6 µM;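 active = mean inhibition across replicates of 30% or more, regardless of how many single replicates reach that level; inconclusive = mean under 30% yet at least half of replicates reach 30%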;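 also: positive control wells lacked labelled fibronectin entirely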
#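 Test system: AH1F fibroblast monolayer depositing Alexa488-labelled fibronectin into matrix. Input: 10000 cells per well. Technique: fluorescence, ex 485 nm, em 525 nm. Buffer or medium: DMEM plus 2% serum, read in PBS. Timing: 1 h cell adhesion before compound, then overnight fibronectin incubation. Compound: single dose, pinned. Read-out basis: inhibition from reduced deposited-fibronectin fluorescence.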
# XiGFP reactiv = activators of inactive X chromosome reactivation, primary screen, imaging, XiGFP fibroblasts, GFP high-content imaging, set 2; AID 743238, 2013; activation, % at 7.58 µM; hit rate 0.055% among 360,000; XiGFP mouse fibroblasts, % GFP-positive cells imaging, 3 d; cells co-treated with 5-aza-dC sensitizer; scaled so ellipticine positive control = 100%;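 active = mean normalized replicate activation at least 10% and every replicate at or above 10%; inconclusive = only one of the two criteria met; inactive = mean below 10% and not all replicates reach 10%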;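 also: 0% = median of on-plate neutral control wells and 100% = ellipticine 6 µM median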
#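 assay system = SV40-immortalized XiGFP fibroblast cells, line 68-5-11 | buffer or medium = DMEM plus 5-aza-dC sensitizer | doses = single-point pinned compound dosing | times = 3-day compound exposure, then 15 min fixation at room temperature | benchmarks = positive control ellipticine, 6 µM final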
# DENV2 CPE = inhibitors of DENV2 cytopathic effect, primary screen, cell-based, plate reader, single concentration; DENV2-infected cells, cytopathic effect rescue; CPE inhibition, % at 9.99 µM; hit rate 1.7% among 350,000; in the data active = CPE inhibition above about 20%, passing the limit was not always enough; inconclusive = no clear call, values can overlap the other calls; tested in BHK-21 cells;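 also: 0% = median of neutral control wells and 100% = median of positive control wells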
# CASP6 VEID inh = human caspase-6 inhibitors, primary screen, biochemical, VEID-R110 fluorescence, single point, set 2. P55212. purified caspase-6, Z-VEID-R110 cleavage fluorescence. inhibition, % at 12.5 µM. hit rate 0.53% among 350,000. AID 686996, 2013;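 active = mean inhibition across replicates at least about 35%, with every replicate also reaching that limit, limit read from the data; inconclusive = only one of the two criteria met; inactive = neither criterion met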;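 also: 0% = median of neutral control wells and 100% = no fluorescence left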
# Target sequence (P55212 24-179 limits assumed): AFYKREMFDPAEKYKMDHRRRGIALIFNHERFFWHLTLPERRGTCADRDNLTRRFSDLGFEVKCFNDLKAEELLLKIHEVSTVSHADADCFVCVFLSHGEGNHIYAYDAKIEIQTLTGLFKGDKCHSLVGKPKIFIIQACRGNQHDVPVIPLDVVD
# Target sequence (P55212 194-293 limits assumed): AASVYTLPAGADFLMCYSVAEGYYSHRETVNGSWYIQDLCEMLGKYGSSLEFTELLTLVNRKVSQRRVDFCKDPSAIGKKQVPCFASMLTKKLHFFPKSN
# * marks the source's active call; other numbers are inactive results; ? = inconclusive; . = not tested or not shown.
SMILES,CaV13 FRET inh,FN deposition inh,XiGFP reactiv,DENV2 CPE,CASP6 VEID inh
C[C@@H]1CCCCO[C@H](CN(C)Cc2ccc(C(=O)O)cc2)[C@H](C)CN([C@H](C)CO)C(=O)c2cc(NC(=O)c3ccncc3)ccc2O1,.,.,0,42*,-2
O=S(=O)(N[C@H]1CC[C@@H](CCn2cc(-c3cccnc3)nn2)O[C@H]1CO)c1ccccc1,.,.,0,28*,0
CC(C)C[C@@H](CN=[N+]=[N-])N1CCN(CC(C)C)CCC1=O,-5,-4,0,87*,.
CCc1nnc(N2C(=O)c3ccccc3C2(O)c2ccccc2)s1 (stereo not drawn),-3,-9,0,41*,1
O=C(C[C@H]1CC[C@H](NC(=O)CCN2CCCCC2)[C@H](CO)O1)Nc1ccc(-c2ccccc2)cc1,.,8,0,-1,-1
Nc1c(C(=O)N/N=C/c2cccnc2)oc2nc(-c3ccco3)cc(-c3ccco3)c12,-83,10,0,3,89*
O=C(CN1CCOCC1)N1CCCCN2[C@@H](CO)[C@@H](c3ccc(-c4ccccc4)cc3)[C@@H]2C1,.,.,0,61*,3
C=CCNC(=S)N1CCC(C(=O)c2ccc(F)cc2)CC1,-6,7,0,53*,-1
CCC(C)NC(=O)CN1C(=O)NC2NC(=O)NC21 (stereo not drawn),-4,10,0,-5,-3
Cc1cc(=O)oc2cc(OCC(=O)NCCCN3CCCC3=O)c(Cl)cc12,-8,0,0,0,-3
c1ccc(-c2nc3ccccc3n2C(c2ccccc2)c2nc3ccccc3[nH]2)cc1 (stereo not drawn),-6,1,0,3,1
Cc1ccc(S(=O)(=O)Nc2ccc3c(c2)C(=O)N([C@H](C)CO)C[C@H](C)[C@@H](CN(C)CC2CC2)OCCCC[C@@H](C)O3)cc1,.,2,0,0,-3
C[C@@H]1CCCCO[C@H](CN(C)CC2CC2)[C@H](C)CN([C@H](C)CO)C(=O)c2cc(NS(=O)(=O)c3ccc(F)cc3)ccc2O1,.,.,0,29*,2
O=C1Nc2ccccc2OCc2cn(nn2)CC[C@H]1Cc1ccc(-c2ccccc2)cc1,.,1,0,.,.
COc1ccc2c(c1)C(=O)N(c1ccccc1OC)C(=O)C2,-9,.,.,12,22
CC1Cc2ccccc2N1C(=O)COC(=O)c1ccco1 (stereo not drawn),-14,5,0,-5,3
COCC(=O)N1CC2(C1)[C@@H](c1ccccc1)[C@@H](CO)N2C(=O)c1ccncc1,.,.,0,30*,1
COc1ccc(C#Cc2cnc3c(c2)C(=O)N([C@H](C)CO)C[C@H](C)[C@H](CN(C)CC2CCCC2)O3)cc1,.,.,0,40*,2
COc1ccc(-c2sc3ccccc3c2/C=C/c2ccc(OC)c(OC)c2)cc1,-10,6,0,3,-1
Cc1ccc(S(=O)(=O)N(C)C[C@H]2Oc3c(NS(=O)(=O)c4ccc(Cl)cc4)cccc3C(=O)N([C@@H](C)CO)C[C@H]2C)cc1,.,.,0,74*,-2
CCCCC(=O)c1ccc(O)cc1,-8,.,.,3,0
O=C(Nc1ccccc1)N1C[C@@H]2[C@H](c3ccccc31)[C@@H](CO)N2Cc1ccccc1Cl,.,.,1,37*,2
O=C(O)c1cccc(N2C(=O)c3cc([N+](=O)[O-])cc4cc([N+](=O)[O-])cc(c34)C2=O)c1,-6,4,0,3,45*
CC1CN(C(=S)SCCN2Cc3ccccc3C2=O)CC(C)O1 (stereo not drawn),-5,-5,0,-4,-1
CC(=O)NC1C(=O)N(CCN2CCOCC2)c2ccc(Cl)cc21 (stereo not drawn),-21,11,0,2,40*
SMILES,CaV13 FRET inh,FN deposition inh,XiGFP reactiv,DENV2 CPE,CASP6 VEID inh
CC(C)NC(=O)Nc1ccc2c(c1)CC(=O)N(C)C[C@@H](C)[C@H](CN(C)C)O2,.,-1,0,.,.
CC(C)C#Cc1ccc2c(c1)O[C@@H](CN(C)C(=O)C1CCCCC1)[C@H](C)CN([C@H](C)CO)S2(=O)=O,.,.,-1,.,.
CCCCN1C(=O)C(NC(C)=O)c2cc(Br)ccc21 (stereo not drawn),-5,.,.,.,.
COc1ccc2c3c(n(C)c2c1)[C@H](CO)N(C(=O)c1ccncc1)CC31CCN(C)CC1,.,.,0,.,.
C[C@H]1CN([C@@H](C)CO)C(=O)Cc2cc(NS(=O)(=O)c3ccc(F)cc3)ccc2O[C@@H]1CN(C)S(C)(=O)=O,.,-6,-1,46*,-2
O=C(C1CC1)N1[C@H](CO)[C@H](c2ccccc2)C12CN(CCC(F)(F)F)C2,.,2,0,16,-4
Cc1cc(C(=O)N2CCCC(N3CCN(c4cccc(C(F)(F)F)c4)CC3)C2)no1 (stereo not drawn),-6,-3,0,?,1
C[C@@H]1CN([C@@H](C)CO)C(=O)c2cc(NS(=O)(=O)c3ccc(Cl)cc3)ccc2O[C@H]1CN(C)C(=O)Nc1ccc(F)cc1,.,.,-1,?,2
CCCCN(C(=O)c1cccc(N2C(=O)c3ccccc3C2=O)c1)c1c(N)n(CC(C)C)c(=O)[nH]c1=O,-6,2,0,-7,2
CCCCCC(=O)N1C[C@@H](n2cc(C3CC3)nn2)[C@H](O)C[C@@H]1c1ccccc1,-2,0,0,25*,2
CO[C@H]1CN(C)C(=O)c2ccc(NC(C)=O)cc2OC[C@@H](C)N(CCC(F)(F)F)C[C@H]1C,.,-6,0,3,-1
CO[C@@H]1CN(C)C(=O)c2ccc(NS(=O)(=O)c3ccccc3)cc2OC[C@H](C)N(C)C[C@H]1C,.,-13,0,25*,-1
C/C=C/c1cnc2c(c1)C(=O)N([C@H](C)CO)C[C@@H](C)[C@H](CN(C)Cc1cncnc1)O2,.,-2,-1,-2,-2
Cc1ccccc1-c1ccc(C2[C@@H]3CN(Cc4ccc5c(c4)OCO5)C[C@H]2N3)cc1 (stereo partly drawn),.,-2,0,-10,.
Cc1cccc(C(=O)N2CCC(=O)N([C@H](COCc3ccc(Cl)cc3)Cc3ccccc3)CC2)c1,-6,.,0,125*,1
CC1CCCCC1NC(=O)COC(=O)c1ccc([N+](=O)[O-])o1 (stereo not drawn),-7,4,0,6,48*
Cc1noc(C)c1S(=O)(=O)Nc1ccc2c(c1)C(=O)N([C@H](C)CO)C[C@H](C)[C@H](CN(C)Cc1ccc(C(=O)O)cc1)OCCCC[C@@H](C)O2,.,5,0,50*,-2
NC(=O)C1CCN(C(=O)C2(NC(=O)Nc3cccc(F)c3)CCCCC2)CC1,-7,5,0,45*,7
CN(CC(=O)Nc1ccccc1Cl)C(=O)COC(=O)c1cccs1,-2,-11,0,57*,0

# From PubChem
